From ChEMBL document CHEMBL4819106, “Aminopyrazole based CDK9 PROTAC sensitizes pancreatic cancer cells to venetoclax” (Bioorg Med Chem Lett, 2021)
The source made the active and inactive calls. The rule behind the calls is not given here.

Columns and labels:
[1] = molecular target: T1, Protein cereblon/Cyclin-dependent kinase 9 (Homo sapiens, UniProt P50750+Q96SW2); assay: Protac activity at CDK9/CRBN in human HEK293 cells assessed as degradation of CDK9 at 0.01 to 10 uM incubated for 24 hrs by Western blot analysis; type: cell-based; conditions: dose 0.01-10 µM
Procedure, shortened: (§1)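 HEK293 cells were treated with increasing concentrations (0.01–10 μM) for 24 hr. Lysates were analysed by western blot for CDK9 degradation.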
Target sequence in this assay (P50750 whole entry, looked up): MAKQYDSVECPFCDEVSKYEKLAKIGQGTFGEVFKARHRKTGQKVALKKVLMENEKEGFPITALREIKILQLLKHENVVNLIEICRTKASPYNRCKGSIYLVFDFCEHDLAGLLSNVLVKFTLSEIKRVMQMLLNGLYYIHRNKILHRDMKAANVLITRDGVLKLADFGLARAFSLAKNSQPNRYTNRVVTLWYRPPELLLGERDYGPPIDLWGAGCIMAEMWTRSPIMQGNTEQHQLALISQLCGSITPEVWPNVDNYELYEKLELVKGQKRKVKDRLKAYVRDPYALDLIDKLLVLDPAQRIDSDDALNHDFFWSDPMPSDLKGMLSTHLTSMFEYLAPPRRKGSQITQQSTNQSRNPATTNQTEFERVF
Target sequence in this assay (Q96SW2 whole entry, looked up): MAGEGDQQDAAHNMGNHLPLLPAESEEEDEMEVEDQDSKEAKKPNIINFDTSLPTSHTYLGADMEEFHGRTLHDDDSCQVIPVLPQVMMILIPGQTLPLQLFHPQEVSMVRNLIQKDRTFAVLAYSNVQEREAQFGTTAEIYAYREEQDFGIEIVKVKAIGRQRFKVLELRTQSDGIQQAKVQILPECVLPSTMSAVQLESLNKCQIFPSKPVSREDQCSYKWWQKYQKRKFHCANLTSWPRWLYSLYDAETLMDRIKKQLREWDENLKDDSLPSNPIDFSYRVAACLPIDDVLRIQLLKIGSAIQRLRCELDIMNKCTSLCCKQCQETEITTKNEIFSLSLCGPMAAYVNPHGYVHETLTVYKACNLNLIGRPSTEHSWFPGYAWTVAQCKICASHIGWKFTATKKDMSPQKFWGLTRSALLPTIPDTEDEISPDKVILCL

[2] = molecular target: T1, Protein cereblon/Cyclin-dependent kinase 9; assay: Protac activity at CDK9/CRBN in human HEK293 cells assessed as degradation of CDK9 incubated for 24 hrs by Western blot analysis; type: cell-based; procedure, shortened: as §1
Target sequence in this assay (P50750 whole entry): as the sequence (P50750 whole entry, looked up) above
Target sequence in this assay (Q96SW2 whole entry): as the sequence (Q96SW2 whole entry, looked up) above

Row | Compound | Activity [1] | DC50 [2]
1 | O=C(COc1ccc(CC(=O)Nc2cc(C3CCC3)[nH]n2)cc1)NCCOCCOCCNc1cccc2c1C(=O)N(C1CCC(=O)NC1=O)C2=O (stereo not drawn) | inactive | –
2 | O=C(COc1ccc(CC(=O)Nc2cc(C3CCC3)[nH]n2)cc1)NCCCCCCCCNc1cccc2c1C(=O)N(C1CCC(=O)NC1=O)C2=O (stereo not drawn) | – | 1000 nM
3 | O=C(COCCOCCOCCOc1ccc(CC(=O)Nc2cc(C3CCC3)[nH]n2)cc1)NCCCCNc1cccc2c1C(=O)N(C1CCC(=O)NC1=O)C2=O (stereo not drawn) | inactive | –
